For data set [1], the system named is Salmonella typhimurium. Put plainly: Antibacterial activity against Salmonella typhimurium ATCC 14028 infected in ICR mouse model of peritonitis assessed as reduction colony forming units in spleen at 1 to 2 umol/kg, ip dosed at 2 hrs post infection and measured after 10 hrs post dose relative to marine peptide N6. The format is functional, Salmonella enterica subsp. enterica serovar Typhimurium. The arrangement: scale not given: the % may be the effect or the level left. In outline:
(§1)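 Female ICR mice, six weeks old (six per group), were infected ip with S. Typhimurium ATCC14028 (5 × 10^5 CFU, 0.5 mL). Peptide was given ip at 1, 1.5 or 2 µmol/kg 2 h post-infection. Mice were killed 10 h after treatment, and kidneys and spleens were homogenized in sterile PBS for CFU counts of translocated bacteria. PBS-treated mice served as negative control, ciprofloxacin-treated mice as positive.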

The test system of data set [2] is Salmonella typhimurium. Put plainly: Antibacterial activity against Salmonella typhimurium ATCC 14028 incubated for 16 to 18 hrs at pH 7.2 by broth microdilution method. The format is functional, Salmonella enterica subsp. enterica serovar Typhimurium. The conditions noted are these: Salmonella enterica. In outline: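 Broth microdilution in MH broth. S. Typhimurium ATCC14028 was grown overnight at 37 °C to semi-log phase, pelleted, and diluted to OD600 0.01; final inoculum was 5 × 10^5 CFU/mL. Plates were incubated 16–18 h at 37 °C. MIC is the lowest peptide concentration with no visible growth. Data are in duplicate from at least two independent experiments.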
In general terms: In broth dilution the organism is exposed to a series of concentrations in liquid medium.

The test system of data set [3] is Salmonella typhimurium. Put plainly: Antibacterial activity against Salmonella typhimurium ATCC 14028 using 1 hr cathepsin B pre-treated compound at pH 5 incubated for 16 to 18 hrs at by broth microdilution method. The format is functional, Salmonella enterica subsp. enterica serovar Typhimurium. The settings on record: Salmonella enterica. The method, boiled down:
(§2)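 Cathepsin B (bovine spleen, 10 µg/mL) was added for 1 h at 37 °C, and the reaction was stopped with 9 volumes of MHB. MIC was then run by broth microdilution (5 × 10^5 CFU/mL, 16–18 h, 37 °C) in medium adjusted to pH 5.0.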

The nature of data set [4]: Drug uptake in mouse RAW264.7 using FITC-labeled compound at 5 uM incubated for 2 hrs by flow cytometry. It is filed as ADME, cell-based. The conditions noted are these: raw264.7, 2 h. In outline: (§3)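 Confluent RAW264.7 cells were resuspended in PBS and incubated at 37 °C with 5 µM FITC-labeled peptide. Samples taken at 0.5 h and 2 h were quenched with 0.4% Trypan blue for extracellular fluorescence. Uptake (percent internalized cells) was read by flow cytometry, with free FITC as negative control.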
Background: Flow cytometry measures light scatter and fluorescence of single cells or particles in a stream.

Data set [5] is described as follows: Cytotoxicity in mouse RAW264.7 assessed as cell survival at 100 uM incubated for 8 hrs by MTT assay. It is filed as cell-based. The conditions noted are these: RAW264.7 cells, read-out: Survival. The method, boiled down: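 RAW264.7 cells seeded at 2.5 × 10^4 cells/well, cultured 24 h, then exposed for 8 h to 2-fold dilutions from 100 to 0.625 µM. MTT at 5 mg/mL added for 4 h, formazan dissolved in DMSO, absorbance read at 570 nm. Untreated cells served as control. Samples run in triplicate.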
Background: Formazan colour is commonly taken as a measure of viable cells.

Data set [6] relates to Salmonella typhimurium. The data set can be described thus: Antibacterial activity against Salmonella typhimurium ATCC 14028 infected in ICR mouse model of peritonitis assessed as reduction colony forming units in kidney at 1 to 2 umol/kg, ip dosed at 2 hrs post infection and measured after 10 hrs post dose relative to marine peptide N6. The format is functional, Salmonella enterica subsp. enterica serovar Typhimurium. The arrangement: scale not given: the % may be the effect or the level left. In outline:
as §1

Data set [7] can be described thus: Drug uptake in mouse RAW264.7 using FITC-labeled compound at 5 uM incubated for 0.5 hrs by flow cytometry. It is filed as ADME, cell-based. The settings on record: raw264.7, 0.5 h. The method, boiled down:
as §3

Data set [8] relates to Salmonella typhimurium. Put plainly: Bactericidal activity against 2 hrs-gentamicin pre-exposed Salmonella typhimurium ATCC 14028 assessed as reduction colony forming units at 20 uM incubated for 10 hrs relative to marine peptide N6. It is filed as functional, Salmonella enterica subsp. enterica serovar Typhimurium. Further details: scale not given: the % may be the effect or the level left. The method, boiled down: (§4)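 Macrophage protection assay. RAW264.7 cells (5 × 10^4/well, 24 h) were infected with S. Typhimurium ATCC14028 at MOI 10 for 1 h in DMEM/10% FBS, exposed to 100 µg/mL gentamicin for 2 h at 37 °C, and PBS-washed. Peptides in DMEM/10% FBS were added for 10 h. Cells were lysed with 0.1% Triton X-100 and CFU plated; log10 CFU reduction versus untreated cells. Three replicates; two independent experiments; one-way ANOVA with Tukey.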

Data set [9] has as its system Salmonella typhimurium. Put plainly: Antibacterial activity against Salmonella typhimurium ATCC 14028 using 1 hr cathepsin B pre-treated compound followed by incubation for 16 to 18 hrs at pH 5 by broth microdilution method. The format is functional, Salmonella enterica subsp. enterica serovar Typhimurium. The settings on record: Salmonella enterica. The method, boiled down:
as §2

Data set [10] can be described thus: Drug internalization in mouse RAW264.7 using FITC-labeled compound at 2 uM pre-incubated for 1 hr with lipid rafts disruptor methyl-beta-cyclodextrin followed by compound addition and subsequent incubation for 2 hrs by flow cytometry. It is filed as ADME, cell-based. The conditions noted are these: raw264.7, 2 h. The method, boiled down: (§5)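 RAW264.7 cells were pretreated 1 h at 37 °C with 3 mM amiloride, 20 µM nocodazole, 6 µg/mL chlorpromazine or 5 mM MβCD. FITC-labeled peptide was then added for 2 h at 37 °C. Extracellular fluorescence was quenched with 0.4% Trypan blue and intracellular fluorescence read by flow cytometry against an untreated control.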

Data set [11] in a line: Drug internalization in mouse RAW264.7 using FITC-labeled compound at 2 uM pre-incubated for 1 hr with clathrin-mediated endocytosis inhibitor chlorpromazine followed by compound addition and subsequent incubation for 2 hrs by flow cytometry. The conditions noted are these: raw264.7, 2 h. It is filed as ADME, cell-based. The method, boiled down: as §5
Data set [12] has as its system Salmonella typhimurium. The data set can be described thus: Antibacterial activity against Salmonella typhimurium ATCC 14028 assessed as time duration for reduction in growth using cathepsin B pre-treated compound at 1 to 2 MIC incubated for 1 to 24 hrs by time kill assay. The format is functional, Salmonella enterica subsp. enterica serovar Typhimurium. In outline:
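Time-kill of cathepsin B-pretreated peptide (1 h, 37 °C, pH 5 buffer). Mid-log S. Typhimurium at 10^5 CFU/mL was exposed to 1× and 2× MIC at 37 °C with shaking at 250 rpm. Samples were taken every 2 h, serially diluted and plate-counted. N6 and ciprofloxacin served as controls.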

Data set [13] relates to Salmonella typhimurium. Put plainly: Bactericidal activity against 2 hrs-gentamicin pre-exposed Salmonella typhimurium ATCC 14028 assessed as reduction colony forming units at 20 uM incubated for 10 hrs. The format is functional, Salmonella enterica subsp. enterica serovar Typhimurium. The method, boiled down:
as §4

The test system of data set [14] is Salmonella typhimurium. Put plainly: Bactericidal activity against 2 hrs-gentamicin pre-exposed Salmonella typhimurium ATCC 14028 assessed as reduction colony forming units at 10 uM measured within 9 hrs. The format is functional, organism-based. The settings on record: Salmonella enterica subsp. enterica serovar Typhimurium. The method, boiled down:
(§6)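 RAW264.7 cells in DMEM/10% FBS were infected with S. Typhimurium ATCC14028 at MOI 10 for 1 h, then given 100 µg/mL gentamicin for 2 h at 37 °C and washed. Cells were treated with 10 µM agent for 1, 3, 6, 9 and 12 h, lysed with 0.1% Triton X-100, and surviving intracellular bacteria were serially diluted and plated for CFU.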

Data set [15] is described as follows: Drug internalization in mouse RAW264.7 using FITC-labeled compound at 2 uM pre-incubated for 1 hr with tubulin polymerization inhibitor nocodazole followed by compound addition and subsequent incubation for 2 hrs by flow cytometry. It is filed as ADME, cell-based. The conditions noted are these: raw264.7, 2 h. In outline: as §5
Data set [16] can be described thus: Drug internalization in mouse RAW264.7 using FITC-labeled compound at 2 uM pre-incubated for 1 hr with macropinocytosis inhibitor amiloride followed by compound addition and subsequent incubation for 2 hrs by flow cytometry. The conditions noted are these: raw264.7, 2 h. It is filed as ADME, cell-based. In outline: as §5
The subject of data set [17] is Salmonella typhimurium. The data set can be described thus: Bactericidal activity against 2 hrs-gentamicin pre-exposed Salmonella typhimurium ATCC 14028 assessed as effect on bacterial re-growth at 10 uM measured after 9 hrs. It is filed as functional, organism-based. The conditions noted are these: Salmonella enterica subsp. enterica serovar Typhimurium. The method, boiled down:
as §6

Data set [18] in a line: Induction of hemolysis in mouse RBC at 100 uM incubated for 1 hrs at 37 degC. The conditions noted are these: red blood cells (erythrocytes), read-out: Activity. It is filed as cell-based, Erythrocyte. In outline:
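Fresh mouse erythrocytes were washed three times in 0.9% NaCl, and an 8% suspension was incubated with peptide (2-fold dilutions, 100 to 0.3125 µM) for 1 h at 37 °C. Released hemoglobin was read at 540 nm. 1% Triton X-100 defined 100% lysis; polymyxin served as positive control and NaCl as negative.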

Each structure is given as a SMILES string. In brackets after ≈: the same amount, converted by molar mass. Activity calls are given as the source filed them. The rule behind the calls is not given here. Positions of bridges follow the written chain, without caps; N, C: chain ends. Residues, ends and D or L forms follow the SMILES beside them.

On to `CC(C)[C@H](NC(=O)CCCCCN1C(=O)CC(SC[C@H](N)C(=O)N[C@@H](Cc2ccc(O)cc2)C(=O)NCC(=O)N[C@@H](CCCNC(=N)N)C(=O)N[C@@H](CCCCN)C(=O)N[C@@H](CCCCN)C(=O)N[C@@H](CCCNC(=N)N)C(=O)N[C@@H](CCCNC(=N)N)C(=O)N[C@@H](CCC(N)=O)C(=O)N[C@@H](CCCNC(=N)N)C(=O)N[C@@H](CCCNC(=N)N)C(=O)N[C@@H](CCCNC(=N)N)C(=O)O)C1=O)C(=O)N[C@@H](CCCNC(N)=O)C(=O)Nc1ccc(COC(=O)NCC(=O)N[C@@H](Cc2ccccc2)C(=O)N[C@@H](C)C(=O)N[C@@H](Cc2c[nH]c3ccccc23)C(=O)N[C@@H](CC(N)=O)C(=O)N[C@H](C(=O)N[C@H]2CSSC[C@@H](C(=O)N[C@@H](Cc3cnc[nH]3)C(=O)N[C@@H](CCCNC(=N)N)C(=O)N[C@@H](CCCNC(=N)N)C(=O)N[C@@H](C)C(=O)N[C@@H](CC(N)=O)C(=O)O)NC(=O)[C@H](C(C)C)NC(=O)[C@H](CCCNC(=N)N)NC(=O)[C@H](C(C)C)NC(=O)CNC(=O)[C@H](CC(N)=O)NC(=O)[C@H](CCCNC(=N)N)NC(=O)[C@H](Cc3ccc(O)cc3)NC(=O)[C@H](C(C)C)NC2=O)C(C)C)cc1` (stereo partly specified), for which the Activity in the data set with Salmonella typhimurium [1] is 81%; in the data set with Salmonella typhimurium [6], 81%; in the data set on Salmonella typhimurium [8] it was 67.2%; in the data set on Salmonella typhimurium [13], 1.06 log10CFU. Also, the MIC (usually the lowest concentration found to suppress growth) in the data set with Salmonella typhimurium [2] was more than 27.2 µM; in the data set on Salmonella typhimurium [3], 1.7 µM (≈ 8.05 µg/mL); in the data set on Salmonella typhimurium [9] it was 13.6 µM (≈ 64.4 µg/mL). Besides, the Drug uptake in data set [4] is given as 95.8%; in data set [7], 82.1%; in data set [10], “Active”; in [11], “Not Active”; in [15] it was “Not Active”; in [16] it was “Active”. Further, the viability at 8 h, 100 µM in data set [5] turned out to be 88.9%. For the same molecule, the Time result with Salmonella typhimurium [12] was “<=2 hr”. Besides, the outcome in the data set on Salmonella typhimurium [14] was Active. Further, the result in the data set with Salmonella typhimurium [17] was inactive. In [18], the hemolysis at 1 h, 100 µM was 3.81%.
In the case of `CC(C)[C@@H]1NC(=O)CNC(=O)[C@H](CC(N)=O)NC(=O)[C@H](CCCNC(=N)N)NC(=O)[C@H](Cc2ccc(O)cc2)NC(=O)[C@H](C(C)C)NC(=O)[C@@H](NC(=O)[C@@H](NC(=O)[C@H](CC(N)=O)NC(=O)[C@H](Cc2c[nH]c3ccccc23)NC(=O)[C@H](C)NC(=O)[C@H](Cc2ccccc2)NC(=O)CN)C(C)C)CSSC[C@@H](C(=O)N[C@@H](Cc2cnc[nH]2)C(=O)N[C@@H](CCCNC(=N)N)C(=O)N[C@@H](CCCNC(=N)N)C(=O)N[C@@H](C)C(=O)N[C@@H](CC(N)=O)C(N)=O)NC(=O)[C@H](C(C)C)NC(=O)[C@H](CCCNC(=N)N)NC1=O` (H-GFAWNVCVYRNGVRVCHRRAN-NH2; disulfide 7-16), the Activity in the data set with Salmonella typhimurium [1] stood at 200%; with Salmonella typhimurium [6] it was 200%; with Salmonella typhimurium [8], 96.3%; with Salmonella typhimurium [13], 2.01 log10CFU. The MIC with Salmonella typhimurium [2] worked out at 0.81 µM (≈ 2 µg/mL); in the data set on Salmonella typhimurium [3], 1.62 µM (≈ 4.01 µg/mL); with Salmonella typhimurium [9], 3.2 µM (≈ 7.92 µg/mL). Besides, the Drug uptake is given as 75.2% in [4]; 30.4% in [7]; “Active” in [10]; “Active” in data set [11]; “Not Active” in data set [15]; “Not Active” in [16]. Further, in data set [5], the viability at 8 h, 100 µM was found to be 93.5%. In addition, in the data set with Salmonella typhimurium [12], the Time result is reported as “<=2 hr”. Moreover, in the data set with Salmonella typhimurium [14], the result was Active. In the data set with Salmonella typhimurium [17], the outcome was inactive. Moreover, in data set [18], the hemolysis at 1 h, 100 µM was found to be 2.05%.

Source of the values: ChEMBL document CHEMBL4196141, “Improved Antibacterial Activity of the Marine Peptide N6 against Intracellular Salmonella Typhimurium by Conjugating with the Cell-Penetrating Peptide Tat11 via a Cleavable Linker” (J Med Chem, 2018).
